Reference: ChEMBL document CHEMBL1148142, “New metabolites from sponge-derived fungi Curvularia lunata and Cladosporium herbarum” (J Nat Prod, 2002)
Activity calls are given as the source filed them. The rule behind the calls is not given here.

Tests used:
[1] = test system: HL-60; experiment: Cytotoxicity against human HL60 cells; format: functional, cell-based
[2] = test system: Staphylococcus aureus; experiment: Antibacterial activity against Staphylococcus aureus ATCC 25923 at 5 ug/disk by agar plate diffusion assay; format: functional; conditions: read-out: IZ
Method in brief: (§1)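 Paper disks (5.5 mm) loaded with 5 or 10 μg of pure compound, laid on agar plates seeded with the test organism. Plates incubated 24 h at 37 °C, then inspected for inhibition zones.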

[3] = test system: Staphylococcus aureus; experiment: Antibacterial activity against Staphylococcus aureus ATCC 25923 at 10 ug/disk by agar plate diffusion assay; format: functional; conditions: read-out: IZ; method in brief: as §1
[4] = test system: Bacillus subtilis; experiment: Antibacterial activity against Bacillus subtilis 168 at 5 ug/disk by agar plate diffusion assay; format: functional; conditions: read-out: IZ; method in brief: as §1
[5] = test system: Escherichia coli; experiment: Antibacterial activity against Escherichia coli ATCC 25922 at 5 ug/disk by agar plate diffusion assay; format: functional; conditions: read-out: IZ; method in brief: as §1
[6] = test system: Bacillus subtilis; experiment: Antibacterial activity against Bacillus subtilis 168 at 10 ug/disk by agar plate diffusion assay; format: functional; conditions: read-out: IZ; method in brief: as §1
[7] = test system: Escherichia coli; experiment: Antibacterial activity against Escherichia coli ATCC 25922 at 10 ug/disk by agar plate diffusion assay; format: functional; conditions: read-out: IZ; method in brief: as §1
[8] = test system: Escherichia coli; experiment: Antibacterial activity against Escherichia coli HBI 101 at 5 ug/disk by agar plate diffusion assay; format: functional; conditions: read-out: IZ; method in brief: as §1
[9] = test system: Escherichia coli; experiment: Antibacterial activity against Escherichia coli HBI 101 at 10 ug/disk by agar plate diffusion assay; format: functional; conditions: read-out: IZ; method in brief: as §1
[10] = test system: Candida albicans; experiment: Antifungal activity against Candida albicans at 5 ug/disk by agar plate diffusion assay; format: functional, organism-based; method in brief: as §1
[11] = test system: Candida albicans; experiment: Antifungal activity against Candida albicans at 10 ug/disk by agar plate diffusion assay; format: functional, organism-based; method in brief: as §1

SMILES: O=C(O)CC1OC(=O)c2c(O)cc(O)cc21 (stereo unspecified)
- Activity [1]: Not toxic

SMILES: COc1cc(O)c2c(c1)C(=O)C13C(=C(O)C4[C@@H](O)C1C1[C@H](O)C3C(O)=C3C(=O)c5c(O)cc(OC)cc5C(=O)C341)C2=O (stereo partly specified) [CYTOSKYRIN A]
- zone of inhibition at 5 µg/disc [2]: 8.5 mm
- zone of inhibition at 10 µg/disc [3]: 10 mm
- zone of inhibition at 5 µg/disc [4]: 8 mm
- zone of inhibition at 5 µg/disc [5]: 9 mm
- zone of inhibition at 10 µg/disc [6]: 12 mm
- zone of inhibition at 10 µg/disc [7]: 11 mm
- zone of inhibition at 5 µg/disc [8]: 8 mm
- zone of inhibition at 10 µg/disc [9]: 9 mm
- Activity [10]: inactive
- Activity [11]: inactive

SMILES: COc1cc(O)c2c(c1)C(=O)c1cc(O)cc(O)c1C2=O [LUNATIN]
- zone of inhibition at 5 µg/disc [2]: 8.5 mm
- zone of inhibition at 10 µg/disc [3]: 10 mm
- zone of inhibition at 5 µg/disc [4]: 7.5 mm
- zone of inhibition at 5 µg/disc [5]: 9 mm
- zone of inhibition at 10 µg/disc [6]: 9 mm
- zone of inhibition at 10 µg/disc [7]: 11 mm
- zone of inhibition at 5 µg/disc [8]: 8 mm
- zone of inhibition at 10 µg/disc [9]: 10.5 mm
- Activity [10]: inactive
- Activity [11]: inactive
